# Several values for one entry are separate records, joined by “and”; a condition that tells them apart may be missing. Equal values may be shown once. Activity calls are given as the source filed them.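 How the source made its calls: active means viability falling with dose, half-maximal potency at or under ten times the top valid dose; inconclusive means flat partial loss of viability, or an unreliable curve fit; inactive means the rest, including a rising signal.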
# Test system: not listed separately
# Test: viability loss in HRASV12 DRD fibroblasts, dose response, cell-based, DRD BJ fibroblasts, dry powder, set 2 (AID 493050)
# Conditions: DRD (HRASV12 BJ) fibroblasts viability, Alamar Blue, 48 h; at 48 µM (top of the series)
# Method in brief: (§1)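 Material: engineered HRASV12-transformed BJ fibroblasts (DRD); Input: 1000 cells per well; Incubation: 48 h compound, 37 °C, 5% CO2, ~16 h Alamar Blue; Detection: Alamar Blue fluorescence, excitation 544 nm, emission 590 nm.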
row,SMILES,"activity change, negative = viability loss"
1,O=C(c1noc2ccccc12)N1CCN(C(c2ccccc2)c2ccccc2)CC1,4.79% (inactive)
2,Cc1ccc(C(=O)N2CCN(C(c3ccccc3)c3ccccc3)CC2)c([N+](=O)[O-])c1,15.7% (inactive)
3,Cc1onc(C(=O)N2CCN(C(c3ccccc3)c3ccccc3)CC2)c1C,10.5% (inactive)
4,Cc1onc(C(=O)N2CCN(C(c3ccccc3)c3ccccc3)CC2)c1Br,8.89% (inactive)
5,Cc1onc(C(=O)N2CCN(C(c3ccncc3)c3ccncc3)CC2)c1[N+](=O)[O-],1.3% (inactive)
6,CC(C)c1onc(C(=O)N2CCN(C(c3ccccc3)c3ccccc3)CC2)c1[N+](=O)[O-],4.37% (inactive)
7,Cc1oc(C)c(C(=O)N2CCN(C(c3ccccc3)c3ccccc3)CC2)c1C,11.7% (inactive)
8,Cc1onc(C(=O)N2CCN(C(c3ccccn3)c3ccccn3)CC2)c1[N+](=O)[O-],3.35% (inactive)
9,Cc1onc(C(=O)N2CCN(C(c3ccccc3)c3ccccc3)CC2)c1NS(C)(=O)=O,2.79% (inactive)
10,O=[N+]([O-])c1ccc(CN2CCN(C(c3ccccc3)c3ccccc3)CC2)o1,-0.32% (inactive)
11,CC(=O)Nc1c(C(=O)N2CCN(C(c3ccccc3)c3ccccc3)CC2)noc1C,5.57% (inactive)
12,Cc1onc(C(=O)N2CCN(C(c3ccccc3)c3ccccc3)CC2)c1N,1.23% (inactive)

# Same assay, conditions: DRD (HRASV12 BJ) fibroblasts viability, Alamar Blue, 48 h; at 68 µM (top of the series)
row,SMILES,"activity change, negative = viability loss"
1,Cc1onc(C(=O)NCc2ccc(F)cc2)c1[N+](=O)[O-],0.881% (inactive)
2,Cc1onc(C(=O)N2CCOCC2)c1[N+](=O)[O-],4.86% (inactive)
3,COc1ccccc1N1CCN(C(=O)c2noc(C)c2[N+](=O)[O-])CC1,0.386% (inactive)
4,CCOC(=O)N1CCN(C(=O)c2noc(C)c2[N+](=O)[O-])CC1,6.53% (inactive)
5,Cc1cc(C(=O)N2CCN(Cc3ccccc3)CC2)no1,-2.15% (inactive)

# Test system: DRD (HRASV12 BJ) fibroblasts viability, Alamar Blue, 48 h
# Test: as above
# Conditions: not given
# Method in brief: as §1
row,SMILES,AC50
1,Cc1onc(C(=O)NCCNC(c2ccccc2)c2ccccc2)c1[N+](=O)[O-],16 µM
2,Cc1onc(C(=O)N2CCN(C(c3ccccc3)c3ccccc3)CC2)c1[N+](=O)[O-],4.75 µM and 1.71 µM
3,O=C(c1ccc([N+](=O)[O-])o1)N1CCN(C(c2ccc(F)cc2)c2ccc(F)cc2)CC1,13.1 µM
4,Cc1onc(C(=O)N2CCN(C(c3ccc(F)cc3)c3ccc(F)cc3)CC2)c1[N+](=O)[O-],0.226 µM
5,COc1ccc(C(c2ccc(OC)cc2)N2CCN(C(=O)c3ccc([N+](=O)[O-])o3)CC2)cc1,8.37 µM
6,Cc1onc(C(=O)N2CCN(C(c3ccccc3)c3ccc(Cl)cc3)CC2)c1[N+](=O)[O-] (centres undefined),0.21 µM
7,O=C(c1ccc([N+](=O)[O-])o1)N1CCN(C(c2ccccc2)c2ccccc2)CC1,19.4 µM
8,COc1ccc(C(c2ccc(OC)cc2)N2CCN(C(=O)c3noc(C)c3[N+](=O)[O-])CC2)cc1,1.85 µM
9,O=C(c1ccc([N+](=O)[O-])o1)N1CCCN(C(c2ccccc2)c2ccccc2)CC1,46.5 µM
10,Cc1onc(C(=O)N2CCN(C(c3ccc(Cl)cc3)c3ccc(Cl)cc3)CC2)c1[N+](=O)[O-],0.107 µM
11,O=C(NCCNC(c1ccccc1)c1ccccc1)c1ccc([N+](=O)[O-])o1,8.27 µM
12,Cc1onc(C(=O)N2CCCN(C(c3ccccc3)c3ccccc3)CC2)c1[N+](=O)[O-],1.1 µM
